Source: ChEMBL document CHEMBL1124409, “Preparation and biodistribution of 1-[2-(3-[125I]iodo-4-aminophenyl)ethyl]-4-[3-(trifluoromethyl) phenyl]piperazine and 1-[2-(3-[125I]iodo-4-azidophenyl)ethyl]-4-[3-(trifluoromethyl)phenyl] piperazine” (J Med Chem, 1989)

Experiments:
Rattus norvegicus [1] = test: Biodistribution of the radio labelled compound (azido-[125I]-IPAPP) in rat heart after 15 min of intravenous injection; assay type: ADME, organism-based; settings: in vivo
Method in brief: (§1)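 Rats received the radioligand in 0.2 mL saline into the femoral vein under ether anesthesia. They were killed by cardiac excision at set times post-injection. Organs were removed and gamma-counted at about 50% efficiency. % dose/organ was calculated against diluted aliquots of the injected material. Values are the average of three rats.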

Rattus norvegicus [2] = test: Biodistribution of the radio labelled compound (azido-[125I]-IPAPP) in rat blood after 30 min of intravenous injection; assay type: ADME, organism-based; settings: in vivo, 0.5 h; method in brief: as §1
Rattus norvegicus [3] = test: Ratio of biodistribution of the radio labelled compound ([125I]IPAPP) in rat brain to rat blood after 2 min of intravenous injection; assay type: ADME, organism-based
Method in brief: (§2)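 Rats, three per time point, received the radioligand in 0.2 mL saline into the femoral vein under ether anesthesia. They were killed by cardiac excision at 2, 15 or 30 min. Brain and blood were removed and gamma-counted at about 50% efficiency. Percent dose per organ was taken as tissue counts divided by diluted aliquots of the injected material.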

Rattus norvegicus [4] = test: Ratio of biodistribution of the radio labelled compound ([125I]IPAPP) in rat brain to rat blood after 15 min of intravenous injection; assay type: ADME, organism-based; method in brief: as §2
Rattus norvegicus [5] = test: Biodistribution of the radio labelled compound (azido-[125I]-IPAPP) in rat liver after 15 min of intravenous injection; assay type: ADME, organism-based; settings: in vivo; method in brief: as §1
Rattus norvegicus [6] = test: Biodistribution of the radio labelled compound (azido-[125I]-IPAPP) in rat brain after 30 min of intravenous injection; assay type: ADME, organism-based; settings: in vivo, 0.5 h; method in brief: as §1
Rattus norvegicus [7] = test: Biodistribution of the radio labelled compound (azido-[125I]-IPAPP) in rat lungs after 15 min of intravenous injection; assay type: ADME, organism-based, Lung; settings: in vivo; method in brief: as §1
Rattus norvegicus [8] = test: Biodistribution of the radio labelled compound (azido-[125I]-IPAPP) in rat muscle after 15 min of intravenous injection; assay type: ADME, organism-based, Muscle tissue; settings: in vivo; method in brief: as §1
Rattus norvegicus [9] = test: Biodistribution of the radio labelled compound (azido-[125I]-IPAPP) in rat liver after 2 min of intravenous injection; assay type: ADME, organism-based; settings: in vivo; method in brief: as §1
Rattus norvegicus [10] = test: Biodistribution of the radio labelled compound (azido-[125I]-IPAPP) in rat brain after 2 min of intravenous injection; assay type: ADME, organism-based; settings: in vivo; method in brief: as §1
Rattus norvegicus [11] = test: Biodistribution of the radio labelled compound (azido-[125I]-IPAPP) in rat liver after 30 min of intravenous injection; assay type: ADME, organism-based; settings: in vivo, 0.5 h; method in brief: as §1
Rattus norvegicus [12] = test: Biodistribution of the radio labelled compound (azido-[125I]-IPAPP) in rat muscle after 30 min of intravenous injection; assay type: ADME, organism-based, Muscle tissue; settings: in vivo, 0.5 h; method in brief: as §1
Rattus norvegicus [13] = test: Biodistribution of the radio labelled compound (azido-[125I]-IPAPP) in rat blood after 15 min of intravenous injection; assay type: ADME, organism-based; settings: in vivo; method in brief: as §1
Rattus norvegicus [14] = test: Biodistribution of the radio labelled compound (azido-[125I]-IPAPP) in rat blood after 2 min of intravenous injection; assay type: ADME, organism-based; settings: in vivo; method in brief: as §1
Rattus norvegicus [15] = test: Ratio of biodistribution of the radio labelled compound ([125I]IPAPP) in rat brain to rat blood after 30 min of intravenous injection; assay type: ADME, organism-based; settings: 0.5 h; method in brief: as §2
Rattus norvegicus [16] = test: Biodistribution of the radio labelled compound (azido-[125I]-IPAPP) in rat brain after 15 min of intravenous injection; assay type: ADME, organism-based; settings: in vivo; method in brief: as §1
Rattus norvegicus [17] = test: Biodistribution of the radio labelled compound (azido-[125I]-IPAPP) in rat heart after 2 min of intravenous injection; assay type: ADME, organism-based; settings: in vivo; method in brief: as §1
Rattus norvegicus [18] = test: Biodistribution of the radio labelled compound (azido-[125I]-IPAPP) in rat muscle after 2 min of intravenous injection; assay type: ADME, organism-based, Muscle tissue; settings: in vivo; method in brief: as §1
Rattus norvegicus [19] = test: Biodistribution of the radio labelled compound (azido-[125I]-IPAPP) in rat lungs after 30 min of intravenous injection; assay type: ADME, organism-based, Lung; settings: in vivo, 0.5 h; method in brief: as §1
Rattus norvegicus [20] = test: Biodistribution of the radio labelled compound (azido-[125I]-IPAPP) in rat heart after 30 min of intravenous injection; assay type: ADME, organism-based; settings: in vivo, 0.5 h; method in brief: as §1
Rattus norvegicus [21] = test: Biodistribution of the radio labelled compound (azido-[125I]-IPAPP) in rat lungs after 2 min of intravenous injection; assay type: ADME, organism-based, Lung; settings: in vivo; method in brief: as §1
Rattus norvegicus [22] = test: Ratio of biodistribution of the radio labelled compound (azido-[125I]-IPAPP) in rat brain to rat blood after 2 min of intravenous injection; assay type: ADME, organism-based
Rattus norvegicus [23] = test: Ratio of biodistribution of the radio labelled compound (azido-[125I]-IPAPP) in rat brain to rat blood after 15 min of intravenous injection; assay type: ADME, organism-based
Rattus norvegicus [24] = test: Ratio of biodistribution of the radio labelled compound (azido-[125I]-IPAPP) in rat brain to rat blood after 30 min of intravenous injection; assay type: ADME, organism-based; settings: 0.5 h

Row | Dose/organ (Rattus norvegicus [1]) | Dose/organ (Rattus norvegicus [2]) | Dose/organ (Rattus norvegicus [5]) | Dose/organ (Rattus norvegicus [6]) | Dose/organ (Rattus norvegicus [7]) | Dose/organ (Rattus norvegicus [8]) | Dose/organ (Rattus norvegicus [9]) | Dose/organ (Rattus norvegicus [10]) | Dose/organ (Rattus norvegicus [11]) | Dose/organ (Rattus norvegicus [12]) | Dose/organ (Rattus norvegicus [13]) | Dose/organ (Rattus norvegicus [14]) | Dose/organ (Rattus norvegicus [16]) | Dose/organ (Rattus norvegicus [17]) | Dose/organ (Rattus norvegicus [18]) | Dose/organ (Rattus norvegicus [19]) | Dose/organ (Rattus norvegicus [20]) | Dose/organ (Rattus norvegicus [21]) | also measured | Structure (SMILES)
1 | 0.309% | 1.96% | 19.4% | 0.935% | 3.15% | 13.6% | 13.1% | 1.68% | 18.9% | 11.8% | 2.23% | 6.99% | 0.91% | 2.34% | 6.51% | 4.16% | 0.262% | 14.2% | Ratio (Rattus norvegicus [3]): 2.63; Ratio (Rattus norvegicus [4]): 4.92; Ratio (Rattus norvegicus [15]): 4.76 | Nc1ccc(CCN2CCN(c3cccc(C(F)(F)F)c3)CC2)cc1I
2 | 0.548% | 2.76% | 34.3% | 0.75% | 2.15% | 16.6% | 32.5% | 0.503% | 28.5% | 14.4% | 3.21% | 9.74% | 0.667% | 1.4% | 11.8% | 1.73% | 0.372% | 6.5% | Ratio (Rattus norvegicus [22]): 0.499; Ratio (Rattus norvegicus [23]): 1.99; Ratio (Rattus norvegicus [24]): 2.53 | [N-]=[N+]=Nc1ccc(CCN2CCN(c3cccc(C(F)(F)F)c3)CC2)cc1I
